Reference: ChEMBL document CHEMBL2424551, “Synthesis, in vitro evaluation and molecular modelling of naphthalimide analogue as anticancer agents” (2013)
Active and inactive are the calls of the source. The calls are words filed in the database; no cut-off is given here.

Key:
Type in all cases: functional
[1] = test system: COLO 205; test: Growth inhibition of human COLO205 cells at 10 uM after 48 hrs by SRB assay; conditions: COLO 205, 48 h, read-out: GI
In short: (§1)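 Cells grown in RPMI 1640 with 5% FBS and 2 mM L-glutamine, plated at 5000–40,000 cells/well by doubling time and preincubated 24 h (37 °C, 5% CO2); a time-zero plate is TCA-fixed. Single dose added, then 48 h incubation. Fixed with cold TCA, stained with 0.4% SRB, dye solubilized in 10 mM Tris base, absorbance at 515 nm; percent growth vs time-zero and untreated control.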

[2] = test system: HOP-92; test: Growth inhibition of human HOP92 cells at 10 uM after 48 hrs by SRB assay; conditions: HOP-92, 48 h, read-out: GI; in short: as §1
[3] = Growth inhibition of human EKVX cells at 10 uM after 48 hrs by SRB assay; conditions: read-out: GI; in short: as §1
[4] = test system: MOLT-4; test: Growth inhibition of human MOLT4 cells at 10 uM after 48 hrs by SRB assay; conditions: MOLT-4, 48 h, read-out: GI; in short: as §1
[5] = test system: HL-60(TB); test: Growth inhibition of human HL-60(TB) cells at 10 uM after 48 hrs by SRB assay; conditions: HL-60, 48 h, read-out: GI
In short: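 Single-concentration pass across the 60-line panel in RPMI 1640 with 5% FBS. Cells preincubated 24 h, then exposed 48 h at 37 °C, 5% CO2. Read by SRB staining with absorbance at 515 nm. Percent growth is taken relative to time-zero and untreated controls and reported as percent growth inhibition (GI %).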

[6] = Cytotoxicity against human breast cancer cells after 48 hrs by SRB assay; conditions: Cancer cell lines
In short: (§2)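 Five-concentration screen (10-fold or ½-log serial dilutions) on the 60-line panel. Cells grown in RPMI 1640 with 5% FBS and 2 mM L-glutamine, plated at 5000–40,000/well by doubling time, preincubated 24 h at 37 °C, 5% CO2, then exposed 48 h. Time-zero plates TCA-fixed. SRB stain, Tris-solubilized, A515. GI50, TGI and LC50 derived from Tz, C and Ti.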

[7] = Cytotoxicity against human prostate cancer cells after 48 hrs by SRB assay; conditions: Cancer cell lines; in short: as §2
[8] = Cytotoxicity against human renal cancer cells after 48 hrs by SRB assay; conditions: Cancer cell lines; in short: as §2
[9] = Cytotoxicity against human melanoma cells after 48 hrs by SRB assay; conditions: Melanoma cell; in short: as §2
[10] = Cytotoxicity against human ovarian cancer cells after 48 hrs by SRB assay; conditions: Cancer cell lines; in short: as §2
[11] = Cytotoxicity against human CNS cancer cells after 48 hrs by SRB assay; conditions: Cancer cell lines; in short: as §2
[12] = Cytotoxicity against human colon cancer cells after 48 hrs by SRB assay; conditions: Cancer cell lines; in short: as §2
[13] = Cytotoxicity against human non-small cell lung cancer cells after 48 hrs by SRB assay; conditions: Cancer cell lines; in short: as §2
[14] = Cytotoxicity against human leukemia cells after 48 hrs by SRB assay; conditions: Leukemia cell; in short: as §2
[15] = test system: MDA-MB-231; test: Growth inhibition of human MDA-MB-231 cells at 10 uM after 48 hrs by SRB assay; conditions: MDA-MB-231, 48 h, read-out: GI; in short: as §1
[16] = test system: DU-145; test: Growth inhibition of human DU145 cells at 10 uM after 48 hrs by SRB assay; conditions: DU-145, 48 h, read-out: GI; in short: as §1
[17] = test system: UO-31; test: Growth inhibition of human UO31 cells at 10 uM after 48 hrs by SRB assay; conditions: UO-31, 48 h, read-out: GI
In short: (§3)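 NCI 60-cell-line screen with a single 10 µM dose. Cells are grown in RPMI 1640 with 5% FBS and 2 mM L-glutamine, plated at 5000–40,000 cells/well according to doubling time, and preincubated 24 h at 37 °C, 5% CO2; time-zero plates are TCA-fixed at that point. Drug exposure is 48 h. Adherent cells are fixed with cold TCA, stained with 0.4% SRB in 1% acetic acid and read at 515 nm. Percent growth is calculated relative to time-zero and untreated controls and reported as GI%.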

[18] = test system: ACHN; test: Growth inhibition of human ACHN cells at 10 uM after 48 hrs by SRB assay; conditions: read-out: GI; in short: as §1
[19] = test system: CAKI-1; test: Growth inhibition of human Caki1 cells at 10 uM after 48 hrs by SRB assay; conditions: CAKI-1, 48 h, read-out: GI; in short: as §1
[20] = test system: 786-0; test: Growth inhibition of human 786-0 cells at 10 uM after 48 hrs by SRB assay; conditions: 786-0, 48 h, read-out: GI; in short: as §1
[21] = Growth inhibition of human NCI-ADR-RES cells at 10 uM after 48 hrs by SRB assay; conditions: read-out: GI; in short: as §1
[22] = test system: IGROV-1; test: Growth inhibition of human IGROV1 cells at 10 uM after 48 hrs by SRB assay; conditions: IGROV-1, 48 h, read-out: GI; in short: as §1
[23] = test system: UACC-257; test: Growth inhibition of human UACC257 cells at 10 uM after 48 hrs by SRB assay; conditions: UACC-257, 48 h, read-out: GI; in short: as §3
[24] = test system: SK-MEL-2; test: Growth inhibition of human SK-MEL-2 cells at 10 uM after 48 hrs by SRB assay; conditions: SK-MEL-2, 48 h, read-out: GI; in short: as §1
[25] = test system: MDA-MB-435; test: Growth inhibition of human MDA-MB-435 cells at 10 uM after 48 hrs by SRB assay; conditions: MDA-MB-435, 48 h, read-out: GI; in short: as §1
[26] = test system: LOX IMVI; test: Growth inhibition of human LOXIMVI cells at 10 uM after 48 hrs by SRB assay; conditions: read-out: GI; in short: as §1
[27] = test system: SF-295; test: Growth inhibition of human SF295 cells at 10 uM after 48 hrs by SRB assay; conditions: SF-295, 48 h, read-out: GI; in short: as §1
[28] = test system: SF-539; test: Growth inhibition of human SF539 cells at 10 uM after 48 hrs by SRB assay; in short: as §1
[29] = test system: SF-268; test: Growth inhibition of human SF268 cells at 10 uM after 48 hrs by SRB assay; conditions: SF-268, 48 h, read-out: GI; in short: as §1
[30] = test system: HT-29; test: Growth inhibition of human HT-29 cells at 10 uM after 48 hrs by SRB assay; conditions: HT-29, 48 h, read-out: GI; in short: as §1
[31] = test system: OVCAR-8; test: Growth inhibition of human OVCAR8 cells at 10 uM after 48 hrs by SRB assay; conditions: OVCAR-8, 48 h, read-out: GI; in short: as §1
[32] = test system: SK-MEL-28; test: Growth inhibition of human SK-MEL-28 cells at 10 uM after 48 hrs by SRB assay; conditions: SK-MEL-28, 48 h, read-out: GI; in short: as §1
[33] = test system: M14; test: Growth inhibition of human M14 cells at 10 uM after 48 hrs by SRB assay; conditions: M14, 48 h, read-out: GI; in short: as §1
[34] = read-out: LC50 (the source's name)

Compound `O=c1[nH]cc(F)c(=O)[nH]1` [FLUOROURACIL] has an inhibition of growth at 10 µM [1] of 40.2%, an inhibition of growth at 10 µM [2] of 50.6% and an inhibition of growth at 10 µM [3] of 58.4%. For the same compound, the inhibition of growth at 10 µM [4] was 43.1%, the inhibition of growth at 10 µM [5] was 47.9% and the GI50 [6] was 76.4 µM. It also gave a TGI [6] greater than 100 µM, a GI50 [7] of 22.7 µM and a TGI [7] greater than 100 µM. The GI50 [8] was 45.6 µM, the TGI [8] was greater than 100 µM and the CC50 [8, 34] was greater than 100 µM. For the same compound, the GI50 [9] was 70.6 µM, the TGI [9] was greater than 100 µM and the GI50 [10] was 61.4 µM. The TGI [10] was greater than 100 µM, the CC50 [10, 34] was greater than 100 µM and the GI50 [11] was 72.1 µM. For the same compound, the TGI [11] was greater than 100 µM, the CC50 [11, 34] was greater than 100 µM and the GI50 [12] was 8.4 µM. The TGI [12] was greater than 100 µM, the CC50 [12, 34] was greater than 100 µM and the GI50 [13] was greater than 100 µM. It also gave a TGI [13] greater than 100 µM, a GI50 [14] of 1.51 µM and a TGI [14] greater than 100 µM. For the same compound, the inhibition of growth at 10 µM [15] was 78.1%, the inhibition of growth at 10 µM [16] was 35.5% and the inhibition of growth at 10 µM [17] was 41.3%. For the same compound, the inhibition of growth at 10 µM [18] was 39.3%, the inhibition of growth at 10 µM [19] was 39.4% and the inhibition of growth at 10 µM [20] was 48.7%. For the same compound, the inhibition of growth at 10 µM [21] was 47.6%, the inhibition of growth at 10 µM [22] was 51.2% and the inhibition of growth at 10 µM [23] was 19.5%. It also gave an inhibition of growth at 10 µM [24] of 95.5%, an inhibition of growth at 10 µM [25] of 36.6% and an inhibition of growth at 10 µM [26] of 30.4%. The inhibition of growth at 10 µM [27] was 69.1%, the “growth inhibition (GI)” value [28] was “Active” and the inhibition of growth at 10 µM [29] was 59%. It also gave an inhibition of growth at 10 µM [30] of 27.1%.
In the case of `O=c1c2cccc3c(N4CCCC4)ccc(c32)c2nc3ccccc3n12`, the inhibition of growth at 10 µM [1] is reported as 36.4%, the inhibition of growth at 10 µM [2] is reported as 59.3% and the inhibition of growth at 10 µM [3] is reported as 24.1%. For the same compound, the inhibition of growth at 10 µM [4] was 97.4%, the inhibition of growth at 10 µM [5] was 28% and the inhibition of growth at 10 µM [15] was 22.9%. For the same compound, the inhibition of growth at 10 µM [16] was 21.9%, the inhibition of growth at 10 µM [17] was 43.8% and the inhibition of growth at 10 µM [18] was 47.6%. It also gave an inhibition of growth at 10 µM [19] of 48.7%, an inhibition of growth at 10 µM [20] of less than 20% and an inhibition of growth at 10 µM [21] of less than 20%. It also gave an inhibition of growth at 10 µM [31] of 34%, an inhibition of growth at 10 µM [22] of 42.9% and an inhibition of growth at 10 µM [23] of less than 20%. The inhibition of growth at 10 µM [32] was less than 20%, the inhibition of growth at 10 µM [24] was less than 20% and the inhibition of growth at 10 µM [25] was less than 20%. For the same compound, the inhibition of growth at 10 µM [33] was less than 20%, the inhibition of growth at 10 µM [26] was 48.3% and the inhibition of growth at 10 µM [27] was 40.2%. The inhibition of growth at 10 µM ([28]; SF-539, 48 h, read-out: GI) was less than 20%, the inhibition of growth at 10 µM [29] was less than 20% and the inhibition of growth at 10 µM [30] was 22.2%.
